Data as given in ChEMBL document CHEMBL4414601 (J Med Chem, 2019).
pEC50: −log10 of the molar value. ≈ marks a conversion by molar mass, not a printed value.

Key:
Plasmodium falciparum [1] = assay: Antiplasmodial activity against Plasmodium falciparum 3D7A erythrocytic stage assessed as reduction in [3H]hypoxanthine incorporation preincubated for 24 hrs followed by [3H]hypoxanthine addition and measured after 24 hrs by microbeta scintillation counting method; type: functional, organism-based
Summary of the method: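 Nine threefold serial dilutions from 5 μM top concentration. Incubated 24 h at 37 °C under 5% CO2/5% O2/90% N2, then 0.2 μCi [3H]-hypoxanthine per well for another 24 h. Cells harvested on glass fibre filters and counted. Data normalized to compound-free parasitized RBCs; IC50 fitted.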

[2] = Lipophilicity, LogD of compound by reverse phase HPLC analysis
[3] = Aqueous solubility of compound; details: buffer
L929 = assay: Cytotoxicity against mouse L929 cells assessed as reduction in viability by dual luciferase reporter gene assay; type: ADME, cell-based
[4] = Permeability of compound by PAMPA
Plasmodium falciparum [5] = assay: Antiplasmodial activity against […] of Plasmodium falciparum NF54 assessed as reduction in male gametocytes activation preincubated for 48 hrs followed by gametocytes activation and measured after 24 hrs by fluorescence based automated inverted microscopic analysis; type: functional, organism-based
Summary of the method: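 Gametocyte activation was triggered by reduced temperature and ookinete medium containing xanthurenic acid. Male exflagellation centres were detected from a 10-frame video, scoring pixel changes caused by flagellar movement shifting surrounding cells.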

Plasmodium falciparum [6] = assay: Antiplasmodial activity against […] of Plasmodium falciparum NF54 assessed as reduction in female gametocytes activation preincubated for 48 hrs followed by gametocytes activation and measured after 24 hrs by fluorescence based automated inverted microscopic analysis; type: functional, organism-based
Summary of the method: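 NF54 gametocytes were activated by lowered temperature plus ookinete medium with xanthurenic acid and anti-Pfs25-Cy3 antibody (1/2000 final dilution). Cultures were then kept at 26 °C for 24 h in the dark. Activated females were counted by Cy3 anti-Pfs25 fluorescence, with events gated on size, roundness and fluorescence intensity.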

[7] = Clearance in mouse liver microsomes at 0.5 uM measured up to 45 mins in presence of NADPH by HPLC-MS/MS analysis; type: ADME, Microsome
[8] = Clearance in rat liver microsomes at 0.5 uM measured up to 45 mins in presence of NADPH by HPLC-MS/MS analysis; type: ADME, Microsome
[9] = Clearance in human liver microsomes at 0.5 uM measured up to 45 mins in presence of NADPH by HPLC-MS/MS analysis; type: ADME, Microsome

Row | SMILES | pEC50 (Plasmodium falciparum [1]) | chromatographic logD [2] | solubility [3] [µM] | pEC50 (L929) | Papp [4] [×10⁻⁶ cm/s] | pEC50 (Plasmodium falciparum [5]) | pEC50 (Plasmodium falciparum [6]) | CLH [7] [mL/min/g] | CLH [8] [mL/min/g] | CLH [9] [mL/min/g]
1 | Fc1ccc(-c2nc(C3CCNCC3)oc2-c2ccnc(Nc3ccncn3)n2)cc1 | < 5.30 | 1.79 | 226 (≈ 94.3 µg/mL) | 4.67 | 19 | – | – | – | – | –
2 | CCc1nc(N)nc(N)c1-c1ccc(Cl)cc1 [PYRIMETHAMINE] | 7.00 | – | – | – | – | < 5.00 | < 5.00 | – | – | –
3 | O=C(Nc1nc(-c2ccc(F)cc2)c(-c2ccnc(Nc3ccc(N4CCNCC4)cc3)n2)s1)C1CC1 | < 5.30 | 2.53 | – | 4.59 | 2 | – | – | – | – | –
4 | O[C@H]1CC[C@H](Nc2nccc(-c3sc(C4CCNCC4)nc3-c3ccc(F)cc3)n2)CC1 | < 5.30 | 2.12 | 287 (≈ 130 µg/mL) | 4.56 | 5.5 | – | – | – | – | –
5 | CCOc1nccc(Nc2nccc(-c3sc(C4CCNCC4)nc3-c3ccc(F)cc3)n2)n1 | 6.22 | 3.21 | 35 (≈ 16.7 µg/mL) | 5.68 | 17 | – | – | – | – | –
6 | CN1CCN(CCNc2nccc(-c3sc(C4CCNCC4)nc3-c3ccc(F)cc3)n2)CC1 | < 5.30 | 1.34 | 238 (≈ 115 µg/mL) | 4.00 | 1 | – | – | – | – | –
7 | c1cc(Nc2nccc(-c3sc(C4CCNCC4)nc3C3CC3)n2)ncn1 | 5.46 | 1.71 | 139 (≈ 52.7 µg/mL) | 4.36 | 18 | – | – | – | – | –
8 | Fc1ccc(-c2nc(C3CCNCC3)sc2-c2ccnc(Nc3cccnn3)n2)cc1 | 6.01 | 2.14 | 123 (≈ 53.3 µg/mL) | 5.49 | 19 | – | – | 4.42 | 0.95 | 0.47
9 | OC1CCN(c2nccc(-c3sc(C4CCNCC4)nc3-c3ccc(F)cc3)n2)C1 (centres undefined) | < 5.30 | 1.92 | 273 (≈ 116 µg/mL) | 4.14 | 6.5 | – | – | – | – | –
10 | Fc1ccc(-c2nc(C3CCNCC3)sc2-c2ccnc(NCC3CCCO3)n2)cc1 (centres undefined) | < 5.30 | 2.77 | 299 (≈ 131 µg/mL) | 4.77 | 32 | – | – | – | – | –
11 | O=S(=O)(Nc1nc(-c2ccc(F)cc2)c(-c2ccnc(Nc3ccc(N4CCNCC4)cc3)n2)s1)C1CCNCC1 | < 5.30 | 1.34 | – | 4.13 | 3 | – | – | – | – | –
12 | Oc1cc(Nc2nccc(-c3sc(C4CCNCC4)nc3-c3ccc(F)cc3)n2)ccn1 | 5.46 | 1.64 | – | 4.00 | 2 | – | – | – | – | –
13 | Fc1ccc(-c2nc(C3CCNCC3)sc2-c2ccnc(N3CCC(CN4CCOCC4)CC3)n2)cc1 | < 5.30 | 3.75 | 355 (≈ 186 µg/mL) | 4.89 | 38 | – | – | – | – | –
14 | OCCNc1nccc(-c2sc(C3CCNCC3)nc2-c2ccc(F)cc2)n1 | 5.39 | 1.52 | 351 (≈ 140 µg/mL) | 4.21 | 1 | – | – | – | – | –
15 | Fc1ccc(-c2nc(N3CCOCC3)sc2-c2ccnc(Nc3ccc(N4CCNCC4)cc3)n2)cc1 | 5.79 | 3.99 | 38 (≈ 19.7 µg/mL) | 5.48 | 28 | 5.95 | 5.97 | 0.48 | 0.59 | 0.4
16 | CN1CCC(C(=O)Nc2nc(-c3ccc(F)cc3)c(-c3ccnc(Nc4ccc(N5CCNCC5)cc4)n3)s2)CC1 | 5.84 | 2.2 | 11 (≈ 6.3 µg/mL) | 5.11 | 1 | 6.20 | 5.88 | 0.48 | 0.46 | 0.4
17 | CN1CCN(c2ccc(Nc3nccc(-c4sc(N)nc4-c4ccc(F)cc4)n3)cc2)CC1 | < 5.30 | 3.61 | 8 (≈ 3.69 µg/mL) | 5.60 | 26 | – | – | – | – | –
18 | Fc1ccc(-c2nc(C3CCNCC3)sc2-c2ccnc(N3CCC(N4CCOCC4)CC3)n2)cc1 | 5.63 | 2.83 | 251 (≈ 128 µg/mL) | 4.81 | 27 | – | – | – | – | –
19 | Cc1cc(Nc2nccc(-c3sc(C4CCNCC4)nc3-c3ccc(F)cc3)n2)nn1C | < 5.30 | 2.52 | 146 (≈ 65.6 µg/mL) | 5.29 | 20 | – | – | – | – | –
20 | CCc1cc(Nc2nccc(-c3sc(C4CCNCC4)nc3-c3ccc(F)cc3)n2)nc(C)c1F | 5.54 | 4.92 | 17 (≈ 8.37 µg/mL) | 5.37 | – | – | – | – | – | –
21 | Fc1ccc(-c2nc(C3CCNCC3)sc2-c2ccnc(Nc3ccccn3)n2)cc1 | 5.62 | 2.96 | 56 (≈ 24.2 µg/mL) | 5.21 | 33 | – | – | – | – | –

Row | SMILES | pEC50 (Plasmodium falciparum [1]) | chromatographic logD [2] | solubility [3] [µM] | pEC50 (L929) | Papp [4] [×10⁻⁶ cm/s] | pEC50 (Plasmodium falciparum [5]) | pEC50 (Plasmodium falciparum [6]) | CLH [7] [mL/min/g] | CLH [8] [mL/min/g] | CLH [9] [mL/min/g]
22 | Fc1ccc(-c2nc(C3CCNCC3)sc2-c2ccnc(N3CCCC3)n2)cc1 | < 5.30 | 3.71 | 374 (≈ 153 µg/mL) | 4.86 | 46 | – | – | – | – | –
23 | COCCNc1nccc(-c2sc(C3CCNCC3)nc2-c2ccc(F)cc2)n1 | < 5.30 | 2.45 | 235 (≈ 97.2 µg/mL) | 4.47 | 30 | – | – | – | – | –
24 | Nc1nc(-c2ccc(F)cc2)c(-c2ccnc(Nc3ccc(N4CCOCC4)cc3)n2)s1 | – | 4.61 | 26 (≈ 11.7 µg/mL) | 4.71 | 3 | – | – | – | – | –
25 | CCCS(=O)(=O)Nc1nc(-c2ccc(F)cc2)c(-c2ccnc(Nc3ccc(N4CCNCC4)cc3)n2)s1 | 5.31 | 2.5 | – | 4.00 | – | – | – | – | – | –
26 | CN1CCC(Nc2nccc(-c3sc(C4CCNCC4)nc3-c3ccc(F)cc3)n2)C1 (centres undefined) | 5.57 | 1.14 | 402 (≈ 176 µg/mL) | 4.43 | 1.7 | – | – | – | – | –
27 | Fc1ccc(-c2nc(C3CCNCC3)sc2-c2ccnc(Nc3ccn(C4CCNCC4)n3)n2)cc1 | 5.48 | 1.29 | 131 (≈ 66.1 µg/mL) | 4.00 | 3 | – | – | – | – | –
28 | C[C@H]1[C@H](OC(=O)CCC(=O)O)O[C@@H]2O[C@@]3(C)CC[C@H]4[C@H](C)CC[C@@H]1[C@@]24OO3 [ARTESUNATE] | 7.52 | – | – | – | – | < 5.00 | < 5.00 | – | – | –
29 | Fc1ccc(-c2nc(C3CCNCC3)sc2-c2ccnc(N3CCC(N4CCC4)CC3)n2)cc1 | 5.37 | 1.63 | 114 (≈ 54.6 µg/mL) | 4.59 | 7.2 | – | – | – | – | –
30 | Cc1csc(Nc2nccc(-c3sc(C4CCNCC4)nc3-c3ccc(F)cc3)n2)n1 | 5.41 | 2.99 | 40 (≈ 18.1 µg/mL) | 5.66 | 15 | – | – | – | – | –
31 | Nc1nccc(-c2sc(C3CCNCC3)nc2-c2ccc(F)cc2)n1 | 5.66 | 1.5 | 467 (≈ 166 µg/mL) | 4.26 | 13 | – | – | – | – | –
32 | CN(C)C(CNc1nccc(-c2sc(C3CCNCC3)nc2-c2ccc(F)cc2)n1)C1CC1 (centres undefined) | 5.63 | 1.68 | 514 (≈ 240 µg/mL) | 4.92 | 3.4 | – | – | – | – | –
33 | CCOC(=O)N1CCC(c2nc(-c3ccc(F)cc3)c(-c3ccnc(Nc4ccc(N5CCN(C)CC5)cc4)n3)s2)CC1 | < 5.30 | 6.66 | 23 (≈ 13.8 µg/mL) | 5.19 | 41 | – | – | – | – | –
34 | CN(C)CCNc1nccc(-c2sc(C3CCNCC3)nc2-c2ccc(F)cc2)n1 | 5.51 | 1.07 | 244 (≈ 104 µg/mL) | 4.00 | 2.4 | – | – | – | – | –
35 | COc1cc(Nc2nccc(-c3sc(C4CCNCC4)nc3-c3ccc(F)cc3)n2)cc(C)n1 | 6.42 | 3.36 | – | 5.92 | 19 | – | – | – | – | –
36 | Cc1nnc(Nc2nccc(-c3sc(C4CCNCC4)nc3-c3ccc(F)cc3)n2)s1 | 5.35 | 2.02 | 74 (≈ 33.6 µg/mL) | 5.36 | 8 | – | – | – | – | –
37 | Cc1nccc(Nc2nccc(-c3sc(C4CCNCC4)nc3-c3ccc(F)cc3)n2)n1 | 6.09 | 2.43 | 47 (≈ 21 µg/mL) | 5.60 | 18 | – | – | – | – | –
38 | Fc1ccc(-c2nc(C3CCNCC3)sc2-c2ccnc(NCCN3CCCC3)n2)cc1 | 5.50 | 1.13 | 297 (≈ 134 µg/mL) | 4.42 | 1 | – | – | – | – | –
39 | Cc1nc(Nc2nccc(-c3sc(C4CCNCC4)nc3-c3ccc(F)cc3)n2)ccc1F | < 5.30 | 3.96 | 16 (≈ 7.43 µg/mL) | 5.28 | 30 | – | – | – | – | –
40 | Cc1nc(Nc2nccc(-c3sc(C4CCNCC4)nc3-c3ccc(F)cc3)n2)cc(C2CCC2)c1F | < 5.30 | 5.52 | 7 (≈ 3.63 µg/mL) | 4.73 | – | – | – | – | – | –
41 | Fc1ccc(-c2nc(C3CCNCC3)sc2-c2ccnc(NCCN3CCOCC3)n2)cc1 | < 5.30 | 2.02 | 408 (≈ 191 µg/mL) | – | 17 | – | – | – | – | –
